Laboratory results: ChEMBL document CHEMBL4364301 (Eur J Med Chem, 2019)

Experiments:
Type in all cases: functional
VCaP [1] = test: Antiproliferative activity against human VCaP cells assessed as T/C value at 1 uM incubated for 96 hrs by propidium iodide based 2D monolayer assay
Method in brief: (§1)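 Cells were kept in RPMI 1640 with 25 mM HEPES, 10% FCS and gentamicin at 37 °C under 5% CO2, and plated at 4,000-20,000 cells/well. After 24 h recovery, compound in medium or medium alone (control wells) was added at 10 half-log concentrations from 0.0032 to 100 µM, in triplicate, with at most 0.3% DMSO. After 96 h, wells were PBS-washed, stained with 7 µg/ml PI and 0.1% Triton X-100, and fluorescence read at 530/620 nm. IC50 came from a 4-parameter fit, geometric mean.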

CWR22R [2] = test: Antiproliferative activity against human 22Rv1 cells assessed as T/C value at 3.2 x 10^-1 uM incubated for 96 hrs by propidium iodide based 2D monolayer assay; method in brief: as §1
CWR22R [3] = test: Antiproliferative activity against human 22Rv1 cells assessed as T/C value at 1 uM incubated for 96 hrs by propidium iodide based 2D monolayer assay; method in brief: as §1
VCaP [4] = test: Antiproliferative activity against human VCaP cells assessed as T/C value at 1 x 10^-2 uM incubated for 96 hrs by propidium iodide based 2D monolayer assay; method in brief: as §1
DU-145 [5] = test: Antiproliferative activity against human DU145 cells assessed as T/C value at 3.2 uM incubated for 96 hrs by propidium iodide based 2D monolayer assay; method in brief: as §1
DU-145 [6] = test: Antiproliferative activity against human DU145 cells assessed as T/C value at 3.2 x 10^-3 uM incubated for 96 hrs by propidium iodide based 2D monolayer assay
Method in brief: as §1, with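 “After” for “Cells were kept in RPMI 1640 with 25 mM HEPES, 10% FCS and gentamicin at 37 °C under 5% CO2, and plated at 4,000-20,000 cells/well. After”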

VCaP [7] = test: Antiproliferative activity against human VCaP cells assessed as T/C value at 1 x 10^-1 uM incubated for 96 hrs by propidium iodide based 2D monolayer assay; method in brief: as §1
CWR22R [8] = test: Antiproliferative activity against human 22Rv1 cells assessed as T/C value at 1 x 10^-2 uM incubated for 96 hrs by propidium iodide based 2D monolayer assay; method in brief: as §1
DU-145 [9] = test: Antiproliferative activity against human DU145 cells assessed as reduction in cell growth incubated for 96 hrs by propidium iodide based 2D monolayer assay; conditions: DU-145, 96 h
Method in brief: as §1, with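 “After” for “Cells were kept in RPMI 1640 with 25 mM HEPES, 10% FCS and gentamicin at 37 °C under 5% CO2, and plated at 4,000-20,000 cells/well. After”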

DU-145 [10] = test: Antiproliferative activity against human DU145 cells assessed as T/C value at 3.2 x 10^-1 uM incubated for 96 hrs by propidium iodide based 2D monolayer assay
Method in brief: as §1, with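 “After” for “Cells were kept in RPMI 1640 with 25 mM HEPES, 10% FCS and gentamicin at 37 °C under 5% CO2, and plated at 4,000-20,000 cells/well. After”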

VCaP [11] = test: Antiproliferative activity against human VCaP cells assessed as T/C value at 3.2 uM incubated for 96 hrs by propidium iodide based 2D monolayer assay; method in brief: as §1
LNCaP [12] = test: Antiproliferative activity against human LNCAP cells assessed as T/C value at 3.2 x 10^1 uM incubated for 96 hrs by propidium iodide based 2D monolayer assay; method in brief: as §1
CWR22R [13] = test: Antiproliferative activity against human 22Rv1 cells assessed as T/C value at 1 x 10^1 uM incubated for 96 hrs by propidium iodide based 2D monolayer assay; method in brief: as §1
VCaP [14] = test: Antiproliferative activity against human VCaP cells assessed as T/C value at 3.2 x 10^1 uM incubated for 96 hrs by propidium iodide based 2D monolayer assay
Method in brief: (§2)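 VCaP cells in RPMI 1640 with 10% FCS at 37 °C, 5% CO2, seeded 4,000–20,000 cells/well and left 24 h before dosing. Compounds from DMSO stocks were diluted in half-log steps in medium, 10 concentrations 0.0032–100 μM, triplicate wells, max 0.3% DMSO. After 96 h, cells were washed, stained with 7 μg/ml propidium iodide plus 0.1% Triton X-100 for 1–2 h at room temperature, and fluorescence read at ex 530/em 620 nm.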

DU-145 [15] = test: Antiproliferative activity against human DU145 cells assessed as T/C value at 3.2 x 10^1 uM incubated for 96 hrs by propidium iodide based 2D monolayer assay; method in brief: as §1
CWR22R [16] = test: Antiproliferative activity against human 22Rv1 cells assessed as reduction in cell growth incubated for 96 hrs by propidium iodide based 2D monolayer assay; conditions: 22Rv1, 96 h
Method in brief: as §1, with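 “After” for “Cells were kept in RPMI 1640 with 25 mM HEPES, 10% FCS and gentamicin at 37 °C under 5% CO2, and plated at 4,000-20,000 cells/well. After”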

VCaP [17] = test: Antiproliferative activity against human VCaP cells assessed as T/C value at 3.2 x 10^-2 uM incubated for 96 hrs by propidium iodide based 2D monolayer assay; method in brief: as §2
CWR22R [18] = test: Antiproliferative activity against human 22Rv1 cells assessed as T/C value at 3.2 x 10^-3 uM incubated for 96 hrs by propidium iodide based 2D monolayer assay; method in brief: as §1
DU-145 [19] = test: Antiproliferative activity against human DU145 cells assessed as T/C value at 1 x 10^2 uM incubated for 96 hrs by propidium iodide based 2D monolayer assay; method in brief: as §1
VCaP [20] = test: Antiproliferative activity against human VCaP cells assessed as T/C value at 3.2 x 10^-1 uM incubated for 96 hrs by propidium iodide based 2D monolayer assay; method in brief: as §2
LNCaP [21] = test: Antiproliferative activity against human LNCAP cells assessed as T/C value at 3.2 uM incubated for 96 hrs by propidium iodide based 2D monolayer assay; method in brief: as §1
LNCaP [22] = test: Antiproliferative activity against human LNCAP cells assessed as T/C value at 3.2 x 10^-2 uM incubated for 96 hrs by propidium iodide based 2D monolayer assay; method in brief: as §1
VCaP [23] = test: Antiproliferative activity against human VCaP cells assessed as T/C value at 1 x 10^2 uM incubated for 96 hrs by propidium iodide based 2D monolayer assay; method in brief: as §1
VCaP [24] = test: Antiproliferative activity against human VCaP cells assessed as reduction in cell growth incubated for 96 hrs by propidium iodide based 2D monolayer assay; method in brief: as §2
DU-145 [25] = test: Antiproliferative activity against human DU145 cells assessed as T/C value at 1 uM incubated for 96 hrs by propidium iodide based 2D monolayer assay
Method in brief: as §1, with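 “After” for “Cells were kept in RPMI 1640 with 25 mM HEPES, 10% FCS and gentamicin at 37 °C under 5% CO2, and plated at 4,000-20,000 cells/well. After”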

DU-145 [26] = test: Antiproliferative activity against human DU145 cells assessed as T/C value at 1 x 10^1 uM incubated for 96 hrs by propidium iodide based 2D monolayer assay
Method in brief: as §1, with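 “After” for “Cells were kept in RPMI 1640 with 25 mM HEPES, 10% FCS and gentamicin at 37 °C under 5% CO2, and plated at 4,000-20,000 cells/well. After”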

CWR22R [27] = test: Antiproliferative activity against human 22Rv1 cells assessed as T/C value at 3.2 x 10^1 uM incubated for 96 hrs by propidium iodide based 2D monolayer assay; method in brief: as §1
LNCaP [28] = test: Antiproliferative activity against human LNCAP cells assessed as reduction in cell growth incubated for 96 hrs by propidium iodide based 2D monolayer assay
Method in brief: as §1, with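 “After” for “Cells were kept in RPMI 1640 with 25 mM HEPES, 10% FCS and gentamicin at 37 °C under 5% CO2, and plated at 4,000-20,000 cells/well. After”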

LNCaP [29] = test: Antiproliferative activity against human LNCAP cells assessed as T/C value at 1 x 10^-2 uM incubated for 96 hrs by propidium iodide based 2D monolayer assay; method in brief: as §1
LNCaP [30] = test: Antiproliferative activity against human LNCAP cells assessed as T/C value at 1 uM incubated for 96 hrs by propidium iodide based 2D monolayer assay; method in brief: as §1
DU-145 [31] = test: Antiproliferative activity against human DU145 cells assessed as T/C value at 3.2 x 10^-2 uM incubated for 96 hrs by propidium iodide based 2D monolayer assay
Method in brief: as §1, with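 “After” for “Cells were kept in RPMI 1640 with 25 mM HEPES, 10% FCS and gentamicin at 37 °C under 5% CO2, and plated at 4,000-20,000 cells/well. After”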

CWR22R [32] = test: Antiproliferative activity against human 22Rv1 cells assessed as T/C value at 3.2 uM incubated for 96 hrs by propidium iodide based 2D monolayer assay; method in brief: as §1

Compound	T/C (VCaP [1])	T/C (CWR22R [2])	T/C (CWR22R [3])	T/C (VCaP [4])	T/C (DU-145 [5])	T/C (DU-145 [6])	T/C (VCaP [7])	T/C (CWR22R [8])	IC50 (DU-145 [9])	T/C (DU-145 [10])	T/C (VCaP [11])	T/C (LNCaP [12])	T/C (CWR22R [13])	T/C (VCaP [14])	T/C (DU-145 [15])	IC50 (CWR22R [16])	T/C (VCaP [17])	T/C (CWR22R [18])	T/C (DU-145 [19])	T/C (VCaP [20])	further results
CC(O)(COc1ccc(S(F)(F)(F)(F)F)cc1)C(=O)Nc1cc(C(F)(F)F)cc(C(F)(F)F)c1 (racemic)	98%	110%	109%	102%	104%	103%	107%	106%	6.5 µM	115%	30%	2%	13%	4%	6%	3.2 µM	96%	102%	1%	91%	IC70 (DU-145 [9]): 7.99 µM; IC70 (CWR22R [16]): 4.07 µM; T/C (LNCaP [21]): 15%; T/C (LNCaP [22]): 99%; T/C (VCaP [23]): 6%; IC50 (VCaP [24]): 2.4 µM; IC70 (VCaP [24]): 3.22 µM; T/C (DU-145 [25]): 117%; T/C (DU-145 [26]): 16%; T/C (CWR22R [27]): 7%; IC50 (LNCaP [28]): 1.9 µM; IC70 (LNCaP [28]): 2.45 µM; T/C (LNCaP [29]): 92%; T/C (LNCaP [30]): 89%; T/C (DU-145 [31]): 106%; T/C (CWR22R [32]): 52%
CC(O)(COc1cc(C(F)(F)F)cc(C(F)(F)F)c1)C(=O)Nc1cccc(S(F)(F)(F)(F)F)c1 (racemic)	94%	105%	102%	87%	115%	107%	78%	105%	9.3 µM	116%	33%	1%	13%	4%	5%	6.5 µM	87%	104%	0%	91%	IC70 (DU-145 [9]): 9.59 µM; IC70 (CWR22R [16]): 7.75 µM; T/C (LNCaP [21]): 17%; T/C (LNCaP [22]): 74%; T/C (VCaP [23]): 7%; IC50 (VCaP [24]): 2.8 µM; IC70 (VCaP [24]): 3.24 µM; T/C (DU-145 [25]): 123%; T/C (DU-145 [26]): 12%; T/C (CWR22R [27]): 4%; IC50 (LNCaP [28]): 2.8 µM; IC70 (LNCaP [28]): 3 µM; T/C (LNCaP [29]): 96%; T/C (LNCaP [30]): 101%; T/C (DU-145 [31]): 114%; T/C (CWR22R [32]): 102%
CC(O)(COc1ccccc1C(F)(F)F)C(=O)Nc1ccc(S(F)(F)(F)(F)F)cc1 (racemic)	58 - 85%	69 - 110%	9 - 81%	87 - 102%	15 - 117%	102 - 112%	75 - 96%	99 - 104%	7.1 µM	107 - 132%	19 - 45%	1%	1 - 6%	3 - 11%	4%	1.4 µM	87 - 93%	101 - 106%	1%	73 - 91%	T/C (LNCaP [21]): 2 - 7%; T/C (LNCaP [22]): 88 - 94%; T/C (VCaP [23]): 5 - 10%; IC50 (VCaP [24]): 3.1 µM; T/C (DU-145 [25]): 88 - 127%; T/C (DU-145 [26]): 1 - 20%; T/C (CWR22R [27]): 1 - 3%; IC50 (LNCaP [28]): 1.2 µM; T/C (LNCaP [29]): 85 - 89%; T/C (LNCaP [30]): 25 - 60%; T/C (DU-145 [31]): 108 - 125%; T/C (CWR22R [32]): 2 - 9%
